Source: ChEMBL document CHEMBL1140411, “Deoxyuridine triphosphate nucleotidohydrolase as a potential antiparasitic drug target” (J Med Chem, 2005)

Assays:
[1] = biological target: T1, Deoxyuridine 5'-triphosphate nucleotidohydrolase, mitochondrial (Homo sapiens, UniProt P33316); test: Inhibitory constant against human deoxyuridine 5'-triphosphate nucleotidohydrolase expressed in Escherichia coli BL21 (DE3) cells
T1 sequence (P33316 whole entry): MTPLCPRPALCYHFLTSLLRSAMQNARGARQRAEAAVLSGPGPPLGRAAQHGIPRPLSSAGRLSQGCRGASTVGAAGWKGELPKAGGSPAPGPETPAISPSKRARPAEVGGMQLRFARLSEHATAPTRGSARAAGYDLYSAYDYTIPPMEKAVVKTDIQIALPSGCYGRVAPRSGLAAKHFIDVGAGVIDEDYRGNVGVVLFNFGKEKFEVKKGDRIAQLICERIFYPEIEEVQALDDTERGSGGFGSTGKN
In short: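 Human dUTPase expressed in E. coli BL21(DE3) and purified like the Plasmodium enzyme (phosphocellulose, then gel filtration). dUTP hydrolysis followed continuously by stopped-flow as pH-indicator absorbance (cresol red/bicine, 50:2000 µM, 573 nm). Apparent KM from integrated Michaelis-Menten fits at each inhibitor concentration; Ki from linear KMapp versus [I].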

L6 = test: In vitro cytotoxicity aganist rat skeletal myoblasts (L-6 cells) after 72 hours; format: functional, cell-based; conditions: L6, 72 h
In short: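 L-6 rat skeletal myoblasts seeded at 4 × 10^4 cells/mL in RPMI 1640 with 10% FBS and 2 mM L-glutamine. After 24 h, medium replaced with a serial drug dilution, then 72 h at 37 °C, 5% CO2. Alamar Blue added for a further 2-4 h. Fluorescence read at ex 536/em 588 nm. Run twice independently, in duplicate.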

[2] = test system: Trypanosoma brucei rhodesiense; test: Inhibitory constant against Trypanosoma brucei rhodesiense upon incubation with the compound at 37 degrees C under a 5% CO2 atmosphere for 72 hours; format: functional, organism-based
Leishmania donovani = test: In vitro growth inhibitory activity against Leishmania donovani amastigotes at 37 degrees C under a 5% CO2 atmosphere for 96 hours; format: functional, organism-based
In short: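 Mouse peritoneal macrophages in RPMI 1640 with 10% heat-inactivated FBS, infected after 24 h with L. donovani amastigotes at 3:1 (amastigote:macrophage). Free amastigotes washed out at 4 h. Next day, drug-containing medium added for 96 h at 37 °C, 5% CO2. Slides methanol-fixed and Giemsa-stained. Percentage of infected macrophages scored microscopically versus control; IC50 by linear regression. Twice independently, in duplicate.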

Trypanosoma cruzi = test: In vitro growth inhibitory activity against Trypanosoma cruzi in rat L-6 cells upon incubation at 37 degrees C in 5% CO2 atmosphere for 4 days; format: functional, organism-based; conditions: L6, 96 h
In short: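 L-6 cells seeded at 2000 cells/well in RPMI 1640 with 10% FBS and 2 mM L-glutamine. After 24 h, 5000 T. cruzi Tulahuen C2C4 LacZ trypomastigotes added with serial drug dilutions, then 4 days at 37 °C, 5% CO2. CPRG/Nonidet substrate added and colour read at 540 nm after 2-4 h. IC50 from sigmoidal curve. Twice independently, in duplicate.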

[3] = biological target: T2, dUTP pyrophosphatase (Plasmodium falciparum 3D7) (UniProt Q8II92); test: Selectivity index for Plasmodium falciparum deoxyuridine 5'-triphosphate nucleotidohydrolase defined as (Ki Human)/(Ki Plasmodium falciparum)
T2 sequence (whole entry): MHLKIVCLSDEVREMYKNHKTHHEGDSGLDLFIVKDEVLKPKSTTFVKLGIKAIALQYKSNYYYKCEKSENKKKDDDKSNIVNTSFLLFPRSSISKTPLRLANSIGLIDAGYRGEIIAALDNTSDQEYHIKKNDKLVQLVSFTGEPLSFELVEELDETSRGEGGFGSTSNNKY
In short: (§1)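 Ratio of human dUTPase Ki to P. falciparum dUTPase Ki. Both Ki values came from stopped-flow pH-indicator assays following dUTP hydrolysis, with Ki derived from the dependence of apparent KM on inhibitor concentration.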

dUTP pyrophosphatase [4] = biological target: T3, dUTP pyrophosphatase (Leishmania major, UniProt O15826); test: Inhibitory constant against Leishmania major deoxyuridine 5'-triphosphate nucleotidohydrolase
T3 sequence (O15826 whole entry): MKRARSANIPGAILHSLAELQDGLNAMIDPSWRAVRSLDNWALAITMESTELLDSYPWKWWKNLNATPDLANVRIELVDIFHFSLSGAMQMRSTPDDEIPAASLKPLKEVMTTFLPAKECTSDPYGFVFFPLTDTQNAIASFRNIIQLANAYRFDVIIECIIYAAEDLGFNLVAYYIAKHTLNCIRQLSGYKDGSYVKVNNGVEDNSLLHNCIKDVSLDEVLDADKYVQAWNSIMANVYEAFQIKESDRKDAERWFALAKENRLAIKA

Plasmodium falciparum = test: In vitro inhibitory activity against Plasmodium falciparum as [3H]hypoxanthine (50 uL) incorporation at 37C; format: functional, organism-based
dUTP pyrophosphatase [5] = biological target: T4, dUTP pyrophosphatase (Plasmodium falciparum 3D7, UniProt Q8II92); test: Inhibitory constant against Plasmodium falciparum deoxyuridine 5'-triphosphate nucleotidohydrolase expressed in Escherichia coli BL21 (DE3) cells
T4 sequence (Q8II92 whole entry): T2 sequence (whole entry)
In short: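 Recombinant PfdUTPase expressed in E. coli BL21(DE3) and purified by phosphocellulose and gel filtration to ~96% purity. Continuous stopped-flow assay following proton release with cresol red/bicine (50:2000 µM, 573 nm). Mix: 30 nM enzyme, 50 µM dUTP, 5 mM MgCl2, 2.5 mM DTT, 1.25 mg/mL BSA, 100 mM KCl. KMapp from integrated Michaelis-Menten fits, plotted against [I] to give Ki.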

[6] = biological target: T2, dUTP pyrophosphatase (Plasmodium falciparum 3D7); test: Selectivity index for Plasmodium falciparum deoxyuridine 5'-triphosphate nucleotidohydrolase defined as (Ki Human)/(Ki Plasmodium falciparum); na= not relevant; in short: as §1

| SMILES | Ki [1] [µM] | IC50 [2] [µM] | IC50 (Trypanosoma cruzi) [µM] | SI [3] | Ki (dUTP pyrophosphatase [4]) [µM] | IC50 (Plasmodium falciparum) [µM] | Ki (dUTP pyrophosphatase [5]) [µM] | SI [6] | IC50 (L6) [µM] | IC50 (Leishmania donovani) [µM] |
| --- | --- | --- | --- | --- | --- | --- | --- | --- | --- | --- |
| Cc1ccc(S(=O)(=O)OC[C@H]2O[C@@H](n3ccc(=O)[nH]c3=O)C[C@@H]2O)cc1 | > 1000 | 44 | > 236 | > 7 | > 1000 | > 13 | 142 | – | > 236 | > 79 |
| CC(C)(C)[Si](C)(C)O[C@H]1C[C@H](n2ccc(=O)[nH]c2=O)O[C@@H]1COC(c1ccccc1)(c1ccccc1)c1ccccc1 | > 1000 | 25 | 247 | > 1.9 | 454 | 1 | 515 | – | > 154 | 17 |
| CC(=O)OC[C@H]1O[C@@H](n2ccc(=O)[nH]c2=O)C[C@@H]1O | > 1000 | 13 | 273 | > 3 | > 1000 | > 19 | 294 | – | 64 | > 111 |
| CCOP(=O)(OCC)OC[C@H]1O[C@@H](n2ccc(=O)[nH]c2=O)C[C@@H]1O | > 1000 | 37 | > 247 | > 3 | > 1000 | > 14 | 316 | – | 198 | > 82 |
| O=c1ccn([C@H]2C[C@H](O)[C@@H](COP(=O)(Oc3ccccc3)Oc3ccccc3)O2)c(=O)[nH]1 | 135 | 52 | > 196 | 0.6 | > 1000 | > 11 | 238 | – | > 196 | > 65 |
| CC(C)(C)[Si](C)(C)O[C@H]1C[C@H](n2ccc(=O)[nH]c2=O)O[C@@H]1COP(=O)(Oc1ccccc1)Oc1ccccc1 | > 1000 | 12 | 10 | > 1.7 | 116 | 6 | 597 | – | > 157 | > 17 |
| CCOP(=O)(OCC)OC[C@H]1O[C@@H](n2ccc(=O)[nH]c2=O)C[C@@H]1O[Si](C)(C)C(C)(C)C | > 1000 | 35 | 41 | > 3 | > 1000 | > 10 | 340 | – | 108 | 63 |
| O=c1ccn(C2C=CC(CO[Si](c3ccccc3)(c3ccccc3)c3ccccc3)O2)c(=O)[nH]1 (centres undefined) | > 1000 | 1.6 | 42 | > 769 | 350 | 1 | 1.3 | – | 85 | 13 |
| NS(=O)(=O)NC(=O)OCC1C=CC(n2ccc(=O)[nH]c2=O)O1 (centres undefined) | 799 | 40 | > 270 | 9.7 | > 1000 | > 150 | 82 | – | 262 | > 90 |
| CCCCC(=O)NCC1OC(n2ccc(=O)[nH]c2=O)CC1O (centres undefined) | > 1000 | 149 | > 289 | > 5 | > 1000 | > 16 | 189 | – | > 289 | > 97 |
| O=c1ccn(C2CC(F)C(CO[Si](c3ccccc3)(c3ccccc3)c3ccccc3)O2)c(=O)[nH]1 (centres undefined) | > 1000 | 4.5 | 84 | – | > 1000 | 1 | 975 | Not Relevant | 86 | – |
| O=c1ccn(C2CC(O)C(CNP(=O)(Oc3ccccc3)Oc3ccccc3)O2)c(=O)[nH]1 (centres undefined) | > 1000 | > 196 | > 65 | > 38 | > 1000 | > 11 | 26 | – | > 196 | > 65 |
| NS(=O)(=O)OC[C@H]1O[C@@H](n2ccc(=O)[nH]c2=O)C[C@@H]1O | > 1000 | 145 | > 293 | – | 707 | > 163 | > 1000 | Not Relevant | – | > 98 |
| CC(C)(C)[Si](C)(C)OC1CC(n2ccc(=O)[nH]c2=O)OC1CNP(=O)(Oc1ccccc1)Oc1ccccc1 (centres undefined) | 232 | 28 | 6 | 3.5 | > 1000 | 4 | 67 | – | 18 | < 6 |
| CC(C)(C)[Si](C)(C)O[C@H]1C[C@H](n2ccc(=O)[nH]c2=O)O[C@@H]1CO | 119 | 83 | > 263 | 0.2 | 114 | > 15 | 648 | – | > 263 | > 88 |

Second part, led by results:

| Ki [1] [µM] | IC50 [2] [µM] | IC50 (Trypanosoma cruzi) [µM] | SI [3] | Ki (dUTP pyrophosphatase [4]) [µM] | IC50 (Plasmodium falciparum) [µM] | Ki (dUTP pyrophosphatase [5]) [µM] | SI [6] | SMILES | IC50 (L6) [µM] | IC50 (Leishmania donovani) [µM] |
| --- | --- | --- | --- | --- | --- | --- | --- | --- | --- | --- |
| > 1000 | 123 | > 222 | > 8 | > 1000 | 98 | 123 | – | CCOP(=O)(CC(=O)OC[C@H]1O[C@@H](n2ccc(=O)[nH]c2=O)C[C@@H]1O)OCC | 168 | > 74 |
| > 1000 | 194 | > 335 | – | > 1000 | > 19 | > 1000 | Not Relevant | CC(=O)NCC1OC(n2ccc(=O)[nH]c2=O)CC1O (centres undefined) | > 335 | > 112 |
| > 1000 | 147 | > 295 | > 5 | > 1000 | > 16 | 178 | – | CS(=O)(=O)NCC1OC(n2ccc(=O)[nH]c2=O)CC1O (centres undefined) | > 295 | > 98 |
| > 1000 | – | – | – | > 1000 | – | > 1000 | Not Relevant | NCC1OC(n2ccc(=O)[nH]c2=O)CC1O (centres undefined) | – | – |
| > 1000 | 147 | > 284 | > 4 | > 1000 | > 16 | 228 | – | CCCCC(=O)OC[C@H]1O[C@@H](n2ccc(=O)[nH]c2=O)C[C@@H]1O | > 289 | 96 |
| 469 | 120 | > 272 | 2.6 | > 1000 | > 15 | 178 | – | O=C(NCC1OC(n2ccc(=O)[nH]c2=O)CC1O)c1ccccc1 (centres undefined) | > 272 | > 91 |
| – | 40 | 75 | – | > 1000 | 18 | 217 | Not Relevant | CCOP(=O)(CC(=O)OC[C@H]1O[C@@H](n2ccc(=O)[nH]c2=O)C[C@@H]1O[Si](C)(C)C(C)(C)C)OCC | – | > 58 |
